In publication PMC4367188 (ACS Chemical Neuroscience, 2015):
≈ marks a conversion by molar mass, not a printed value.

How the values were obtained:
Neuropeptide Y Y2 = Neuropeptide Y Y2 (Homo sapiens, UniProt P49146); experiment: Lead Profiling Screen radioligand binding
[1] = target: Transporter, Dopamine (DAT) (Homo sapiens, UniProt Q01959); experiment: Lead Profiling Screen radioligand binding
Glucocorticoid = Glucocorticoid (Homo sapiens, UniProt P04150); experiment: Lead Profiling Screen radioligand binding
Sigma σ1 = Sigma σ1 (Homo sapiens, UniProt Q99720); experiment: Lead Profiling Screen radioligand binding
Thyroid Hormone = experiment: Lead Profiling Screen radioligand binding; details: 10 μM ML352
SERT = SERT (Mus musculus, UniProt Q60857); experiment: serotonin uptake in mouse forebrain synaptosomes; assay type: biochemical; details: 5 μM ML352
SERT, sequence (Q60857 whole entry): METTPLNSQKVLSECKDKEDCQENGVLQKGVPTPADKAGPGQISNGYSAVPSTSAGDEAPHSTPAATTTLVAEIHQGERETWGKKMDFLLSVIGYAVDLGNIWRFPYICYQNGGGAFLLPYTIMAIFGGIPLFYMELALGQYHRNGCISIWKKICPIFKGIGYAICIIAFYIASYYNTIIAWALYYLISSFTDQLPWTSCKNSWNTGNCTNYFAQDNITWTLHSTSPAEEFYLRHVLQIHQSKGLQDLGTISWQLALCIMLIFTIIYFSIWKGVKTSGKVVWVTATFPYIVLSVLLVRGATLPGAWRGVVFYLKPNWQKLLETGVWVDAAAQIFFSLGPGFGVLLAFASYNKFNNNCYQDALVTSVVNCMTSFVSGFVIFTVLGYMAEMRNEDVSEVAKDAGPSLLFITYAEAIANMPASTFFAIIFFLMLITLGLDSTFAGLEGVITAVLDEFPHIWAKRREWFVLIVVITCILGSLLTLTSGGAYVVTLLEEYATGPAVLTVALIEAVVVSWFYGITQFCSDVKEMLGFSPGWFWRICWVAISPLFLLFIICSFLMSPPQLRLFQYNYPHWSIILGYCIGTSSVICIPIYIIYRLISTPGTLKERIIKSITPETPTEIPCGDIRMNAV
How it was run: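 Crude P2 synaptosomes from forebrains of male C57BL/6J mice (8–10 weeks), taken after decapitation under urethane. Incubated 10 min at 37 °C in Krebs bicarbonate buffer with 100 nM [3H]dopamine or [3H]serotonin ± test compound. Stopped on ice, rapidly filtered, counted by scintillation. Specific uptake defined with cocaine 1 μM (DAT) or citalopram 1 μM (SERT). Protein by BCA; n = 3.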

Adrenergic β2 = Adrenergic β2 (Homo sapiens, UniProt P07550); experiment: Lead Profiling Screen radioligand binding
[2] = target: Transporter, Norepinephrine (NET) (Homo sapiens, UniProt P23975); experiment: Lead Profiling Screen radioligand binding
Prostanoid EP4 = Prostanoid EP4 (Homo sapiens, UniProt P35408); experiment: Lead Profiling Screen radioligand binding
Histamine, H3 = Histamine, H3 (Homo sapiens, UniProt Q9Y5N1); experiment: Lead Profiling Screen radioligand binding
Histamine, H2 = Histamine, H2 (Homo sapiens, UniProt P25021); experiment: Lead Profiling Screen radioligand binding
Dopamine D42 = Dopamine D42 (Homo sapiens, UniProt P21917, DEL265-296); experiment: Lead Profiling Screen radioligand binding
[3] = target: Platelet Activating Factor (PAF) (Homo sapiens, UniProt P25105); experiment: Lead Profiling Screen radioligand binding
Platelet Activating Factor (PAF), sequence (P25105 whole entry): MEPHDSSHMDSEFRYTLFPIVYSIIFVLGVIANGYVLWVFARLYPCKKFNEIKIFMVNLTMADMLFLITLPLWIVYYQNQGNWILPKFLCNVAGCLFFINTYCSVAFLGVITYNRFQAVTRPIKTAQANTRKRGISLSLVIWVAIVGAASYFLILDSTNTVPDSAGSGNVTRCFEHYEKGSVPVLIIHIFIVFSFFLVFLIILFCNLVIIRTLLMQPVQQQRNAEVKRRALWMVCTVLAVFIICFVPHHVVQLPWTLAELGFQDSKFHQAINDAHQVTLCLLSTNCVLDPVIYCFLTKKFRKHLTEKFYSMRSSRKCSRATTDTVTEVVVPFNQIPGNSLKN

PBS solubility = assay type: physicochemical; details: aqueous buffer
Neuropeptide Y Y1 = Neuropeptide Y Y1 (Homo sapiens, UniProt P25929); experiment: Lead Profiling Screen radioligand binding
Opiate δ1 (OP1, DOP) = Opiate δ1 (OP1, DOP) (Homo sapiens, UniProt P41143); experiment: Lead Profiling Screen radioligand binding
Adenosine A1 = Adenosine A1 (Homo sapiens, UniProt P30542); experiment: Lead Profiling Screen radioligand binding
Potassium Channel [KATP] = experiment: Lead Profiling Screen radioligand binding; details: 10 μM ML352
Adenosine A3 = Adenosine A3 (Homo sapiens, UniProt P0DMS8); experiment: Lead Profiling Screen radioligand binding
Adenosine A3, sequence (P0DMS8 whole entry): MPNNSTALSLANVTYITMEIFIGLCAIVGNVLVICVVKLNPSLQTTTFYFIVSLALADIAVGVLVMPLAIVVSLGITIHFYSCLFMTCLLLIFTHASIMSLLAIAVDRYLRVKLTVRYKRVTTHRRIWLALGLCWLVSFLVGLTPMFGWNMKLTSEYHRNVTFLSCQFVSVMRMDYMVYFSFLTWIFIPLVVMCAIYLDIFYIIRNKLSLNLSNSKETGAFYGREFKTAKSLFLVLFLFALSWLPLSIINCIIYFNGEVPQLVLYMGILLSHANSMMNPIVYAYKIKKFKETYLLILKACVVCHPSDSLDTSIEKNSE

Glutamate, Kainate = experiment: Lead Profiling Screen radioligand binding; details: 10 μM ML352
P450 2C9 = P450 2C9 (Homo sapiens, UniProt P11712)
P450 2C9, sequence (P11712 whole entry): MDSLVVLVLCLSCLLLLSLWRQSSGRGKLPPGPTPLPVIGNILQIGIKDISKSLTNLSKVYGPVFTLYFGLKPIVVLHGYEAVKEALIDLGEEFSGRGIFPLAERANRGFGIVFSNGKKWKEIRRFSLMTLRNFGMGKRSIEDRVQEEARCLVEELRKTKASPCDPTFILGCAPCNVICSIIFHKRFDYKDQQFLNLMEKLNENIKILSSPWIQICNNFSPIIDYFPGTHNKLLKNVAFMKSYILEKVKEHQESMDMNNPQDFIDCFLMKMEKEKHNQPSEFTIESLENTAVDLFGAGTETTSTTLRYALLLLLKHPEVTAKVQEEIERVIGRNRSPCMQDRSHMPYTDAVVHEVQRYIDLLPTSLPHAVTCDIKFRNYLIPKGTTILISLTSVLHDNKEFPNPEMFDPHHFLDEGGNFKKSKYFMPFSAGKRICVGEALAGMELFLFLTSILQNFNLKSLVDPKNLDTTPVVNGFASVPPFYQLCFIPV

hCHT = target: T1, hCHT (Homo sapiens, UniProt Q9GZV3); experiment: [3H]HC-3 binding to membranes from HEK hCHT cells; details: for [3H]HC-3 binding Bmax: relative to control
T1 sequence (Q9GZV3 1-580): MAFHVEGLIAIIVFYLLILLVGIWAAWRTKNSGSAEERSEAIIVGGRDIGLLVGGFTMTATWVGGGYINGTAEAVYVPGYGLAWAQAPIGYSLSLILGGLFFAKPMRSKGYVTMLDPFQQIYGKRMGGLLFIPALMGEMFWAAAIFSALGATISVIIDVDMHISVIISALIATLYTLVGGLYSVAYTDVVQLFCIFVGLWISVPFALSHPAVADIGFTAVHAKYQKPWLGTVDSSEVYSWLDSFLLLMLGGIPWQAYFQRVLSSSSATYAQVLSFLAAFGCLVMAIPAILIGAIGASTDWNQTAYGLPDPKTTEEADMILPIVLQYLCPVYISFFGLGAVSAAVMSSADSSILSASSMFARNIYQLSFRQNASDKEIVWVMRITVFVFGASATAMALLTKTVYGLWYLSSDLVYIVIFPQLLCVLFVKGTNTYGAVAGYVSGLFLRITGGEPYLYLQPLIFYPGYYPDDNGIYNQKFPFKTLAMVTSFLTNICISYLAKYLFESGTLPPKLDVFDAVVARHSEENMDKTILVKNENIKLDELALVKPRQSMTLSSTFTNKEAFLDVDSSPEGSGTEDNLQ

[4] = target: Leukotriene, Cysteinyl CysLT1 (Homo sapiens, UniProt Q9Y271); experiment: Lead Profiling Screen radioligand binding
Leukotriene, Cysteinyl CysLT1, sequence (Q9Y271 whole entry): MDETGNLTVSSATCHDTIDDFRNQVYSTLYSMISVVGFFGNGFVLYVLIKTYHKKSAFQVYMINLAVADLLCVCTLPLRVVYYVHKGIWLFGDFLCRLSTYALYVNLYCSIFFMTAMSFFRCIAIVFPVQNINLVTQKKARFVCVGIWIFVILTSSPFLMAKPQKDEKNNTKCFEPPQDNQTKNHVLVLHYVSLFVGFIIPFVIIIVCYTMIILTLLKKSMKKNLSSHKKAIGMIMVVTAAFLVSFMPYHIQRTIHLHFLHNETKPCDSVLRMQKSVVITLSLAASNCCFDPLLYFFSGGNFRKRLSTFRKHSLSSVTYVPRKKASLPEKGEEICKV

[5] = target: Nicotinic Acetylcholine α1, Bungarotoxin (Homo sapiens, UniProt P02708+P07510+Q07001); experiment: Lead Profiling Screen radioligand binding
CHT = CHT (Mus musculus, UniProt Q8BGY9); experiment: choline uptake in mouse forebrain synaptosomes; assay type: biochemical; details: ML352 at 300 nM in saturation choline transport assays
[6] = brain tissue distribution in Sprague-Dawley rats; assay type: in vivo; details: male, rat, brain/plasma, iv, 1 mg/kg
hCHT LV-AA = hCHT LV-AA (Homo sapiens, UniProt Q9GZV3, L531A/V532A); experiment: [3H]choline uptake in HEK 293 cells transfected with hCHT LV-AA; assay type: cell-based; details: ML352 at 200 or 800 nM in saturation choline transport assays
Endothelin ETB = Endothelin ETB (Homo sapiens, UniProt P24530); experiment: Lead Profiling Screen radioligand binding
[7] = system: nontransfected HEK 293 cells; experiment: [3H]choline accumulation in nontransfected HEK 293 cells; assay type: cell-based, human; details: 5 μM ML352; data not shown
Calcium Channel N-Type = Calcium Channel N-Type (Rattus norvegicus, UniProt Q02294); experiment: Lead Profiling Screen radioligand binding
Calcium Channel N-Type, sequence (Q02294 whole entry): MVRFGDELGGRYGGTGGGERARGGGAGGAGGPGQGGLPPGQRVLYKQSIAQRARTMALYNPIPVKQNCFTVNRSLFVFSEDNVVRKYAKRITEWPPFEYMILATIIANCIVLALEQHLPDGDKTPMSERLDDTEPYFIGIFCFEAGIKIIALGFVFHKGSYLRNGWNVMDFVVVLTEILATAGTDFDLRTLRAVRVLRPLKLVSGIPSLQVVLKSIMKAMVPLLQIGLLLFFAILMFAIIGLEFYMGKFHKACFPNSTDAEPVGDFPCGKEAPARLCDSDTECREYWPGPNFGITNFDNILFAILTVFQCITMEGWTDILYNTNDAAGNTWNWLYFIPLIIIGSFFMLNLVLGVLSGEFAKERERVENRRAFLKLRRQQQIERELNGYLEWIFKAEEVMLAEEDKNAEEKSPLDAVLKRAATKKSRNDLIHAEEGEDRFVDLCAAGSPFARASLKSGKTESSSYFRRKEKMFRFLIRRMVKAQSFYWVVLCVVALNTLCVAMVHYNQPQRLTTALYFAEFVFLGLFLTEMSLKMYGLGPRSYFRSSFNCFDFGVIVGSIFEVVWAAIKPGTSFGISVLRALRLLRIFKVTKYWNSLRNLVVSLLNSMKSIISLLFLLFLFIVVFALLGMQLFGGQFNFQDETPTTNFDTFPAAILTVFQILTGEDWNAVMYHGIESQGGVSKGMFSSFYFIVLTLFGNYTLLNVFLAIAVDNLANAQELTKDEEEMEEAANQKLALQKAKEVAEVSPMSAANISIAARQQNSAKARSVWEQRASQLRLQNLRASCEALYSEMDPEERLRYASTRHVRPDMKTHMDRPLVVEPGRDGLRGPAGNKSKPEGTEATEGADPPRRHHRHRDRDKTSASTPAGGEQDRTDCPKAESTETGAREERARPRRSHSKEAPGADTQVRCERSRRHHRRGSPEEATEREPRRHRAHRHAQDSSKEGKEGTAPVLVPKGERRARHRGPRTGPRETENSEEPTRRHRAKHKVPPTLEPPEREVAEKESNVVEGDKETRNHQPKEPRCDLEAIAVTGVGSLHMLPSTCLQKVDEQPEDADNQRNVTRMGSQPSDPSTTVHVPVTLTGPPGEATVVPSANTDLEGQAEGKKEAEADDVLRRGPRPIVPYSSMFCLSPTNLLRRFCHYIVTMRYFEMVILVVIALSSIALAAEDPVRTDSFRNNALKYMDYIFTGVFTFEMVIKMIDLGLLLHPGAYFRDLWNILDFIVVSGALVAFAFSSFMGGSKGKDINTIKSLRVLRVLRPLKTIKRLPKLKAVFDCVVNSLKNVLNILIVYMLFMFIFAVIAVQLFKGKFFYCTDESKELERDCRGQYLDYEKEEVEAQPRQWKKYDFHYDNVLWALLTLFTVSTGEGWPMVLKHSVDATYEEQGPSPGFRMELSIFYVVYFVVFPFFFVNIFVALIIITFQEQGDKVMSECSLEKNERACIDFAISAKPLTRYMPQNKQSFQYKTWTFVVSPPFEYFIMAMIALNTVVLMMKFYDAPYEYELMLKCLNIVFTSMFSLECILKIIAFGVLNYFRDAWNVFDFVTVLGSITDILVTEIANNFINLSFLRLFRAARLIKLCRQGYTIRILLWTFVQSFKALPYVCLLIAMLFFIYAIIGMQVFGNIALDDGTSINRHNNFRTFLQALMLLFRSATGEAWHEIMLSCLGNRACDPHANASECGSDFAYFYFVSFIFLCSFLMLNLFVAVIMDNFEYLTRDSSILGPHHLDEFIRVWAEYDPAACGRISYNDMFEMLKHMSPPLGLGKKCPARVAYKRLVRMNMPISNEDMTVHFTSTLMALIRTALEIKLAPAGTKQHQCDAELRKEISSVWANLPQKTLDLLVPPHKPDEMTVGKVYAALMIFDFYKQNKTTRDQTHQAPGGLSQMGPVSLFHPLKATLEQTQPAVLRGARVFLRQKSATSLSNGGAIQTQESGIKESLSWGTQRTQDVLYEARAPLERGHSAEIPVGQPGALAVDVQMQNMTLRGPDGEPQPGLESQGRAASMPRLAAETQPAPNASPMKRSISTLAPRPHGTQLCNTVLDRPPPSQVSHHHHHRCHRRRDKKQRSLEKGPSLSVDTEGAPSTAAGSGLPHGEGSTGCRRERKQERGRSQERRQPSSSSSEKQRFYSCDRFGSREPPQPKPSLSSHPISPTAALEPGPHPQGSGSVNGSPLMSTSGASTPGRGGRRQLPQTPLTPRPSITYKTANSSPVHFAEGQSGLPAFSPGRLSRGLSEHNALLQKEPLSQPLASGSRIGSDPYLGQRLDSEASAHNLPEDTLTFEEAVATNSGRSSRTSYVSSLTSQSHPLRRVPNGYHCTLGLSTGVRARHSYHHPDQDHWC

Dopamine D1 = Dopamine D1 (Homo sapiens, UniProt P21728); experiment: Lead Profiling Screen radioligand binding
Dopamine D1, sequence (P21728 whole entry): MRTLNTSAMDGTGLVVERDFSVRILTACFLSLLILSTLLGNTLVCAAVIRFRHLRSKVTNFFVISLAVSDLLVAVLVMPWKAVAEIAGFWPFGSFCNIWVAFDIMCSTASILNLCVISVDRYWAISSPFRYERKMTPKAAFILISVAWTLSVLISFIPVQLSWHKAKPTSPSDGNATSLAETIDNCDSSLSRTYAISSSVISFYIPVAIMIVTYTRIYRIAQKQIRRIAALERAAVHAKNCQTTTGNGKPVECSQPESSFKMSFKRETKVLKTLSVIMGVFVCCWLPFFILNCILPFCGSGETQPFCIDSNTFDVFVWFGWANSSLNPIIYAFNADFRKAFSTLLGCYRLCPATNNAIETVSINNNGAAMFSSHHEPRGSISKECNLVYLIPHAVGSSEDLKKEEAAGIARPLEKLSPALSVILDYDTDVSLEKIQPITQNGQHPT

Question: For `COc1ccc(C(=O)NCc2cc(C(C)C)no2)cc1OC1CCN(C)CC1` [ML352, N-((3-isopropylisoxazol-5-yl)methyl)-4-methoxy-3-((1-methylpiperidin-4-yl)oxy)benzamide], which inhibition at 10 µM (Neuropeptide Y Y2) is on record?
Answer: 7%

Question: What about the inhibition at 10 µM [1] of the same compound?
Answer: 4%

Question: And the inhibition at 10 µM (Glucocorticoid)?
Answer: -1%

Question: And the inhibition at 10 µM (Sigma σ1)?
Answer: -1%

Question: What about the “% inhibition” value (Thyroid Hormone) of the same compound?
Answer: 6%

Question: What about the “inhibition of SERT” value (SERT) of the same compound?
Answer: fails to inhibit

Question: What about the inhibition at 10 µM (Adrenergic β2) of the same compound?
Answer: 43%

Question: What about the inhibition at 10 µM [2] of the same compound?
Answer: 12%

Question: What about the inhibition at 10 µM (Prostanoid EP4) of the same compound?
Answer: -7%

Question: And the inhibition at 10 µM (Histamine, H3)?
Answer: 7%

Question: What about the inhibition at 10 µM (Histamine, H2) of the same compound?
Answer: 20%

Question: What about the inhibition at 10 µM (Dopamine D42) of the same compound?
Answer: -3%

Question: What about the inhibition at 10 µM [3] of the same compound?
Answer: -4%

Question: What about the solubility (PBS solubility) of the same compound?
Answer: 98.2 ± 1.1 µM (≈ 38.1 µg/mL)

Question: And the inhibition at 10 µM (Neuropeptide Y Y1)?
Answer: -2%

Question: And the inhibition at 10 µM (Opiate δ1 (OP1, DOP))?
Answer: -2%

Question: And the inhibition at 10 µM (Adenosine A1)?
Answer: -5%

Question: And the “% inhibition” value (Potassium Channel [KATP])?
Answer: 4%

Question: What about the inhibition at 10 µM (Adenosine A3) of the same compound?
Answer: 4%

Question: And the “% inhibition” value (Glutamate, Kainate)?
Answer: –2%

Question: What about the IC50 (P450 2C9) of the same compound?
Answer: > 30 µM

Question: And the “[3H]HC-3 binding Bmax” value (hCHT; 200 nM ML352)?
Answer: 80.3 ± 3.8%

Question: And the “[3H]HC-3 binding Bmax” value (hCHT; 800 nM ML352)?
Answer: 48.9 ± 4.1%

Question: And the “mode of inhibition of [3H]HC-3 binding” value (hCHT; transfected cell membranes, 200 and 800 nM ML352)?
Answer: noncompetitive inhibition

Question: What about the inhibition at 10 µM [4] of the same compound?
Answer: -3%

Question: What about the inhibition at 10 µM [5] of the same compound?
Answer: 7%

Question: What about the “mode of choline uptake inhibition” value (CHT) of the same compound?
Answer: noncompetitively inhibits

Question: And the Kp at […] [6]?
Answer: 0.2

Question: And the “mode of choline uptake inhibition” value (hCHT LV-AA)?
Answer: noncompetitively inhibits

Question: And the inhibition at 10 µM (Endothelin ETB)?
Answer: -2%

Question: What about the “effect on [3H]choline accumulation in nontransfected HEK 293 cells” value [7] of the same compound?
Answer: < 20%

Question: And the inhibition at 10 µM (Calcium Channel N-Type)?
Answer: -1%

Question: And the inhibition at 10 µM (Dopamine D1)?
Answer: 9%
